Rows were chosen to be rich in hits. Some 2.8% of all compounds tested hit in one or more screens of this group.
PAFAH2 FP inh: PAFAH2 (human) inhibition. recombinant PAFAH2, FP-rhodamine activity probe, fluorescence polarization. actives 0.99% (n = 340,000). AID 492956. inhibition, % at 3.39 µM;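 active means inhibition above the mean over all tested compounds plus 3 SD, cut at about 30% in these data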;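 further: inhibitors block probe labeling of enzyme so polarization drops; 0% = enzyme with DMSO and 100% = wells lacking PAFAH2 protein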
PAFAH1B2 inh: inhibitors of human PAFAH1B2 | recombinant PAFAH1B2, FP-rhodamine activity probe, fluorescence polarization | actives 1.2% (n = 340,000) | P68402 | inhibition, % at 3.39 µM;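 active means inhibition above the mean of all tested compounds plus 3 SD, cut at about 24% in these data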;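 further: 0% = enzyme with DMSO and 100% = wells lacking PAFAH1B2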
Target sequence (P68402 whole entry, looked up): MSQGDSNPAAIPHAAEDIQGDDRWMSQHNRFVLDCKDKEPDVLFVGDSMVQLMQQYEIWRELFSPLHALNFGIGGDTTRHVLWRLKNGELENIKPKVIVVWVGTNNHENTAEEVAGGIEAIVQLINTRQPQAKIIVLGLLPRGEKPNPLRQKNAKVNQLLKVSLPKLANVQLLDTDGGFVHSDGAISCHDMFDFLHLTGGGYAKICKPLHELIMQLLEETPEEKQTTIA
PAFAH1B3 FP inh: PAFAH1B3 (human) inhibition | recombinant PAFAH1B3, FP-rhodamine probe, fluorescence polarization | inhibition, % at 3.39 µM | actives 0.28% (n = 340,000) | AID 492972;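 active means inhibition above the screen-wide average of all tested compounds plus 3 SD, cut at about 25% in these data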;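 further: 0% = enzyme with DMSO only and 100% = wells lacking PAFAH1B3 protein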
Target sequence (Q15102 whole entry, looked up): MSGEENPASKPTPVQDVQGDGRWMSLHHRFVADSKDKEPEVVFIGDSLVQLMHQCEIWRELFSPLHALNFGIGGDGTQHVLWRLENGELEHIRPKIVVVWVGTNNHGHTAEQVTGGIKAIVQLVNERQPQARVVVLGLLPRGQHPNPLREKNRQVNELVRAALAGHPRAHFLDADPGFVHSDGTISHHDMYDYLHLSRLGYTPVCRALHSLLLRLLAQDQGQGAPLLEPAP
mABHD4 FP: inhibits mouse alpha/beta hydrolase domain 4 | purified mABHD4, FP-Rh probe fluorescence polarization | inhibition, % at 8.92 µM | actives 0.54% (n = 370,000) | AID 720543;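 active means inhibition exceeding the mean over every tested compound plus 3 SD, cut at about 30% in these data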;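 further: 0% = plate median of compound wells and 100% = S159A mutant with DMSO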
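Doses – 8.92 µM, single dose · Material – wild-type mouse ABHD4 protein · Replication – single well per compound (singlicate) · Measure – percent inhibition of probe binding, normalized to plate controls · Schedule – 45 min compound pre-incubation plus 60 min probe step, 25 °C · Detection – fluorescence polarization with parallel and perpendicular emission, 525/598 nm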
HTRA1 inhibitor: inhibitors of human serine peptidase HTRA1; actives 0.5% (n = 340,000); inhibition, % at 5.96 µM; recombinant HTRA1, FP-rhodamine activity-based probe, fluorescence polarization; in the data active means inhibition above about 36%;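 further: 0% = enzyme with DMSO and 100% = wells lacking enzyme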
pPAFAH FP inh: inhibitors of human plasma PAF acetylhydrolase (pPAFAH). recombinant pPAFAH, FP-rhodamine probe fluorescence polarization. inhibition, % at 3.39 µM. AID 463082. Q13093. actives 1.5% (n = 330,000);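 active means inhibition above the mean inhibition across the screen plus 3 SD, cut at about 25% in these data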;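 further: inhibitors block binding of the rhodamine activity-based probe so polarization drops; 0% = enzyme with DMSO and 100% = wells lacking pPAFAH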
pPAFAH FP conf: pPAFAH (human) inhibition, confirmed. shares compounds with pPAFAH FP inh. recombinant pPAFAH, FP-Rh probe fluorescence polarization. inhibition, % at 3.39 µM. actives 72% (n = 2,300). AID 463230;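 active means mean inhibition of the triplicate above the hit cutoff set for the earlier primary screen, cut at about 25% in these data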;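 further: 0% = enzyme with DMSO and 100% = wells lacking pPAFAH enzyme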
PAFAH2 FP conf: PAFAH2 (human) inhibition, confirmed. shares compounds with PAFAH2 FP inh. recombinant PAFAH2, FP-rhodamine activity probe, fluorescence polarization. inhibition, % at 3.39 µM. actives 65% (n = 2,300). AID 493030;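 active means mean inhibition over three repeats above a set limit taken from the earlier primary screen, cut at about 30% in these data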;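 further: inhibitor blocks binding of rhodamine activity probe so polarization falls; 0% = enzyme with DMSO and 100% = wells lacking PAFAH2 protein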
HTRA1 inh conf: confirmation of human HTRA1 inhibitors; shares compounds with HTRA1 inhibitor; recombinant HTRA1, FP-rhodamine activity-based probe, fluorescence polarization; inhibition, % at 5.96 µM; actives 66% (n = 1,600);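 active means mean inhibition over three repeats above a set limit taken from the earlier primary screen, cut at about 37% in these data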;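 further: 0% = HTRA1 with DMSO and 100% = wells lacking HTRA1; inhibitors block probe binding so polarization drops and inhibition rises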
ABHD4 confirm: ABHD4 (mouse) inhibition, FP confirmation | shares compounds with mABHD4 FP | purified mABHD4, FP-Rh probe fluorescence polarization | inhibition, % at 8.92 µM | actives 55% (n = 1,800) | AID 720658;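 active means mean inhibition across replicates above the hit cutoff set in the primary screen, cut at about 30% in these data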;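 further: 0% = wild-type ABHD4 with DMSO and 100% = catalytically dead S159A mutant with DMSO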
Active calls of the source: *; nt = no result shown.

SMILES	PAFAH2 FP inh	PAFAH1B2 inh	PAFAH1B3 FP inh	mABHD4 FP	HTRA1 inhibitor	pPAFAH FP inh	pPAFAH FP conf	HTRA1 inh conf	ABHD4 confirm	others
Cc1ccc(NC(=O)CSc2nnc(-c3ccco3)c(-c3ccco3)n2)cc1	21.7	5.8	16.8	41.1*	31.3	47.6*	29.1*	nt	35.9*
CC(NC(=O)C12CC3CC(CC(C3)C1)C2)C(=O)NN=Cc1ccc([N+](=O)[O-])o1 (stereo unspecified)	-7.8	15.4	0.7	27.4	7.5	6.0	nt	nt	nt
COc1cc(C2CC(=O)N3CN(c4ccccc4C)CSC3=C2C#N)cc(OC)c1OC (stereo unspecified)	nt	nt	nt	8.4	nt	13.6	nt	nt	nt
CCNc1ccccc1CP(=O)(c1ccccc1)c1ccccc1O (stereo unspecified)	nt	nt	nt	76.8*	nt	42.1*	7.8	nt	46.0*
Cc1ccc(C)c(OCCC(=O)OCC(=O)NC2CCCC2)c1	4.8	2.4	-0.4	-13.2	-2.9	21.3	nt	nt	nt
COc1ccc(NC(=S)NNc2ccc(S(=O)(=O)Nc3ccccc3C(=O)O)cc2[N+](=O)[O-])cc1	63.9*	15.7	27.4*	74.4*	73.8*	58.0*	81.9*	73.2*	95.5*
CCCSC1=N/C(=C\C=C\c2ccco2)C(=O)S1	44.5*	8.6	10.8	35.8*	30.3	44.6*	13.0	nt	3.9
O=C(Nc1ccccc1)c1ccc(Nc2c([N+](=O)[O-])cc([N+](=O)[O-])c3ccccc23)cc1	11.0	-0.7	-7.4	3.0	0.7	-4.2	nt	nt	nt
Cc1cccc(NC2=C(NCCO)C(=O)c3ccccc3C2=O)c1	4.1	4.1	10.2	13.5	26.9	1.1	nt	nt	nt
O=c1oc2ccccc2c2oc3cc(O)c(O)cc3c12	34.5*	-0.7	9.5	55.2*	82.2*	72.7*	81.3*	76.7*	nt
O=C(O)CCNc1ccc(NCCC(=O)O)c2c1C(=O)c1ccccc1C2=O	45.9*	15.6	25.0	56.1*	44.4*	61.5*	18.9	58.6*	65.4*
O=C(NCCc1ccc(F)cc1)c1ccc(Sc2ccccc2Cl)c([N+](=O)[O-])c1	nt	nt	nt	-9.2	nt	nt	nt	nt	nt
Nc1nonc1N/N=C\c1ccccc1	-5.1	3.8	8.6	5.9	-0.7	3.8	nt	nt	nt
Cc1csc(N/N=C/c2ccc(O)c([N+](=O)[O-])c2)n1	25.9	11.7	25.9*	50.0*	20.0	39.8*	11.1	nt	83.3*
CC(C)CN1C[C@@H]2CSCCS(=O)(=O)N2C1=O	nt	nt	nt	3.9	nt	nt	nt	nt	nt
O=C(CSc1nnc(-c2ccncc2)n1-c1ccc(Br)cc1)c1ccccc1	nt	nt	nt	3.6	nt	nt	nt	nt	nt
CCOc1cc(/C=C2\C(=O)N(c3nc(-c4ccc(Br)cc4)cs3)N=C2c2ccccc2)ccc1O	55.5*	2.2	14.8	nt	39.8*	41.3*	nt	46.9*	nt	PAFAH2 FP conf=45.2*
CCOc1cccc(=O)c2c(C)n(-c3ccc(C(=O)O)cc3)c(C)c12	8.5	2.6	6.0	39.3*	7.5	37.6*	20.6	nt	24.6
COCCCNC(=O)CSc1nnc(-c2cccnc2)n1C1CCCCC1	nt	nt	nt	-0.4	nt	nt	nt	nt	nt
COc1cccc(NC(=O)CSc2nnc(-c3ccco3)c(-c3ccco3)n2)c1	23.1	6.3	22.1	46.4*	39.0*	40.9*	16.9	-5.9	25.1
N#Cc1ccc(/C=C2\CC3(OC(=O)c4cccc(F)c4)CCCN2C3)cc1 (stereo unspecified)	nt	nt	nt	0.4	nt	nt	nt	nt	nt
Cc1cccc(N/N=C/c2ccc(O)c(O)c2O)c1	6.9	-2.6	7.5	35.6*	59.2*	44.9*	44.5*	62.2*	34.6*
CCC[C@H]1[C@@H](OC(=O)NCCc2ccccc2)CC[C@@]23CCCN2C(=O)CCC[C@@H]13	nt	nt	nt	-2.4	nt	nt	nt	nt	nt
